Measurements taken from ChEMBL document CHEMBL4312019, “Design, synthesis, and evaluation of compounds capable of reducing Pseudomonas aeruginosa virulence” (Eur J Med Chem, 2020).
Calls of active or inactive are those of the source. The rule behind the calls is not given here.

What was measured:
[1] = test system: Pseudomonas aeruginosa; test: Inhibition of biofilm formation in Pseudomonas aeruginosa PA14 at 10 uM incubated for 10 hrs by crystal violet staining based microtiter plate method relative to control; assay type: functional; settings: PA14, 10 h
Outline: (§1)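 PAO1 or PA14 grown at 37 °C with 10 µM compound or vehicle. Expressed as percent biofilm biomass versus vehicle-treated control; mean ± SEM.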

[2] = molecular target: Voltage-gated inwardly rectifying potassium channel KCNH2 (Homo sapiens, UniProt Q12809); test: Inhibition of human ERG
[3] = Inhibition of quorum sensing system in Pseudomonas aeruginosa assessed as reduction of rhamnolipids level at 10 uM measured after 24 hrs by methylene-blue based assay relative to control
Outline: (§2)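 P. aeruginosa grown 24 h with or without 10 µM compound. Rhamnolipids quantified by methylene-blue assay against a six-point standard curve of commercial rhamnolipids.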

[4] = test system: Pseudomonas aeruginosa; test: Inhibition of biofilm formation in Pseudomonas aeruginosa PAO1 at 10 uM incubated for 10 hrs by crystal violet staining based microtiter plate method relative to control; assay type: functional; settings: PAO1, 10 h; outline: as §1
[5] = test system: Pseudomonas aeruginosa; test: Inhibition of biofilm formation in Pseudomonas aeruginosa PAO1 at 10 uM incubated for 10 hrs by crystal violet staining based microtiter plate method; assay type: functional, organism-based; outline: as §1
[6] = molecular target: T1, Transcriptional regulator MvfR (Pseudomonas aeruginosa PA14) (UniProt A0A072ZLE6); test: Inhibition of Pseudomonas aeruginosa PAO1 PqsR assessed as reduction in pyocyanin production level at 10 uM measured after 10 mins by spectrometry based analysis
T1 sequence (whole entry): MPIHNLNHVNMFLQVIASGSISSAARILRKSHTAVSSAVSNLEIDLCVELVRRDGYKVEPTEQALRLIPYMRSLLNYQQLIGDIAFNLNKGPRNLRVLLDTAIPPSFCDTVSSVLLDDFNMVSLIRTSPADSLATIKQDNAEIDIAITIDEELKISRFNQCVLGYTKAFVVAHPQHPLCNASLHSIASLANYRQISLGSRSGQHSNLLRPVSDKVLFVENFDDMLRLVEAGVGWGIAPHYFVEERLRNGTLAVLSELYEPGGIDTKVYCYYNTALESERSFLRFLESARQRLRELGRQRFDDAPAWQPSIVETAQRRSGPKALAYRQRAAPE
Outline: (§3)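 PAO1 cultured with or without 10 µM compound. Pyocyanin quantified by a spectrometry-based method and expressed as percent of vehicle-treated control. Mean ± SEM of at least 32 replicates.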

[7] = test system: Pseudomonas aeruginosa; test: Inhibition of biofilm formation in Pseudomonas aeruginosa PA14 at 10 uM incubated for 10 hrs by crystal violet staining based microtiter plate method; assay type: functional, organism-based; outline: as §1
[8] = molecular target: T1, Transcriptional regulator MvfR (Pseudomonas aeruginosa PA14); test: Inhibition of Pseudomonas aeruginosa PAO1 PqsR assessed as increase in pyocyanin production level at 10 uM measured after 10 mins by spectrometry based analysis relative to control; outline: as §3
[9] = Inhibition of quorum sensing system in Pseudomonas aeruginosa assessed as reduction of rhamnolipids level at 10 uM measured after 24 hrs by methylene-blue based assay; outline: as §2
[10] = test system: Pseudomonas aeruginosa; test: Inhibition of pyocyanin production in Pseudomonas aeruginosa at 100 uM relative to control; assay type: functional
[11] = test system: Pseudomonas aeruginosa; test: Inhibition of pyoverdin production in Pseudomonas aeruginosa at 10 uM relative to control; assay type: functional
[12] = test system: Pseudomonas aeruginosa; test: Inhibition of pyocyanin production in Pseudomonas aeruginosa at 50 uM relative to control; assay type: functional
[13] = test system: Pseudomonas aeruginosa; test: Inhibition of biofilm formation in Pseudomonas aeruginosa at 50 uM relative to control; assay type: functional
[14] = test system: Pseudomonas aeruginosa; test: Inhibition of pyocyanin production in Pseudomonas aeruginosa at 1 uM relative to control; assay type: functional
[15] = molecular target: Transcriptional activator protein LasR (Pseudomonas aeruginosa (strain ATCC 15692 / PAO1 / 1C / PRS 101 / LMG12228)) (UniProt P25084); test: Inhibition of Pseudomonas aeruginosa PAO1 LasR transfected with lasB-GFP at 10 uM measured after 12 hrs by fluorescence based microtiter plate reader method
Outline: (§4)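 GFP reporter strains (PqsR: PA14 pAW1::GFP; LasR: PAO1 lasB::GFP) grown 12 h in LB broth with 5% BSA, with or without 10 µM compound.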

[16] = molecular target: T1, Transcriptional regulator MvfR (Pseudomonas aeruginosa PA14); test: Inhibition of Pseudomonas aeruginosa PA14 PqsR transfected with pAW1-GFP at 10 uM measured after 12 hrs by fluorescence based microtiter plate reader method; outline: as §4
[17] = molecular target: T1, Transcriptional regulator MvfR (Pseudomonas aeruginosa PA14); test: Inhibition of Pseudomonas aeruginosa PqsR at 5 uM relative to control

Sequence of Voltage-gated inwardly rectifying potassium channel KCNH2 (Q12809 whole entry): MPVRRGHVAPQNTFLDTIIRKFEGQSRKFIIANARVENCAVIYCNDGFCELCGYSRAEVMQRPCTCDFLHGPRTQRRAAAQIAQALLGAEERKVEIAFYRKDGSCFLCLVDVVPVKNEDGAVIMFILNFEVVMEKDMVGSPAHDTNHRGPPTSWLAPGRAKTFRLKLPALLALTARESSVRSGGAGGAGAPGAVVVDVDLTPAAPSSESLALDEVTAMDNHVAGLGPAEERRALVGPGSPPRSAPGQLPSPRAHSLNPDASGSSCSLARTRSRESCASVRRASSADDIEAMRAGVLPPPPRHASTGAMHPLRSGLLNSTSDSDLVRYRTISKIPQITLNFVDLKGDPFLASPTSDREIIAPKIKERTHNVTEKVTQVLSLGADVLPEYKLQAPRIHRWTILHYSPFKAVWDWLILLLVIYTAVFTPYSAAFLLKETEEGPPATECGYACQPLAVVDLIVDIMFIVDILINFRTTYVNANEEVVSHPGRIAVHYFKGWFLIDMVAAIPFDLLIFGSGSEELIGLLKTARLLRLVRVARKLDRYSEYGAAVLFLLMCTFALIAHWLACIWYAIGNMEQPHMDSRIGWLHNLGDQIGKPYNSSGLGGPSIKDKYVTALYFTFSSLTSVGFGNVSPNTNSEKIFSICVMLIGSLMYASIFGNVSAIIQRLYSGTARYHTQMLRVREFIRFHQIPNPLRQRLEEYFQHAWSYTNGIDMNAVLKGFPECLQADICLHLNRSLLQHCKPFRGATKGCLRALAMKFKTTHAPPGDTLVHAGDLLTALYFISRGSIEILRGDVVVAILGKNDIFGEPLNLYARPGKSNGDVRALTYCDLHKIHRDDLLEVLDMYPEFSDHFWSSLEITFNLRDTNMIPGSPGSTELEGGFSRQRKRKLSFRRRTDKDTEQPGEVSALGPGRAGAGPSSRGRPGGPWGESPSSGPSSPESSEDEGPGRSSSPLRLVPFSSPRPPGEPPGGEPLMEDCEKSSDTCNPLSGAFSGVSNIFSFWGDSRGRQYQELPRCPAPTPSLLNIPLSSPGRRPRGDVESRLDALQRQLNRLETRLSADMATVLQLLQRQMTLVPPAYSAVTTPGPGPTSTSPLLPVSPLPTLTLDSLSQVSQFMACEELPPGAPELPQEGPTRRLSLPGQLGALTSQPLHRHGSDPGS
Sequence of Transcriptional activator protein LasR (Pseudomonas aeruginosa (strain ATCC 15692 / PAO1 / 1C / PRS 101 / LMG12228)) (P25084 whole entry): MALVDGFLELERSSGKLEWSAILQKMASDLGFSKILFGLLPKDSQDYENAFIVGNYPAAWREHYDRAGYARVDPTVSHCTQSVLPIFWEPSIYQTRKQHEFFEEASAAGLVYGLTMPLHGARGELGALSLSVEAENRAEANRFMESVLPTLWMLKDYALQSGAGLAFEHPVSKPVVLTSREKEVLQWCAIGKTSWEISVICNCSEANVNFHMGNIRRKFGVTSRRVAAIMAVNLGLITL

| Compound | inhibition at 10 µM [1] | IC50 [2] | inhibition at 10 µM [4] | also measured |
| --- | --- | --- | --- | --- |
| O=C(CCCS(=O)(=O)c1ccccc1)NC1CCOC1=O (stereo not drawn) | 40 to 60% | 109 µM | 40 to 60% | inhibition [3]: 30 to 50% |
| CCCCOc1cc(Cl)c(/N=N/c2c(O)ccc3ccccc23)c(OCCCC)c1 | – | 0.4 µM | – | inhibition [5]: inactive; inhibition [6]: inactive; inhibition [7]: inactive |
| CCCCOc1ccc(Cl)c(OCCCC)c1/N=N/c1c(O)ccc2ccccc12 | – | 0.38 µM | – | inhibition [5]: inactive; inhibition [6]: inactive; inhibition [7]: inactive |
| O=C(CCNC(=O)c1cccc([N+](=O)[O-])c1)NC1CCOC1=O (stereo not drawn) | 40 to 60% | 904 µM | 40 to 60% | inhibition [3]: 30 to 50% |
| O=C(CCCS(=O)(=O)c1ccccc1)Nc1cc[nH]c(=O)n1 | 40 to 60% | 67.8 µM | 40 to 60% | inhibition [8]: 20 to 90% |
| O=C(c1cn(CCCNCc2ccc(Oc3ccc(Cl)cc3)cc2)nn1)N1CCOCC1 | 40 to 60% | 0.678 µM | 40 to 60% | inhibition [9]: inactive |
| Cc1ccc(NC(=O)c2ccc3c(c2)CC(c2ccc(Cl)cc2)OC3=O)cc1C (stereo not drawn) | 40 to 60% | 6.77 µM | 40 to 60% | – |
| CCCCCCCCCNC(=O)CC(=O)c1ccccc1 | – | – | – | inhibition at 100 µM [10]: 90% |
| Cc1ccc(N(C)C(=O)c2ccc3c(c2)CC(c2ccc(Cl)cc2)OC3=O)cc1C (stereo not drawn) | 40 to 60% | 2.92 µM | 40 to 60% | – |
| O=C(CCCC(=O)c1cccc([N+](=O)[O-])c1)NC1CCCC1 | 40 to 60% | 20.4 µM | 40 to 60% | inhibition [3]: 30 to 50% |
| O=C1C=C(Br)/C(=C/Br)O1 | – | – | – | inhibition at 10 µM [11]: > 90% |
| O=C(Cc1ccc(Br)cc1)N[C@H]1CCOC1=O | – | – | – | inhibition at 50 µM [12]: 10 to 30%; inhibition at 50 µM [13]: 40% |
| O=C(CSc1nc2cc([N+](=O)[O-])ccc2[nH]1)Nc1ccc(Oc2ccccc2)cc1 | – | 8.24 µM | – | inhibition at 1 µM [14]: 95% |
| CCCCOc1cc(Cl)cc(OCCCC)c1/N=N/c1c(O)ccc2ccccc12 | – | – | – | inhibition [5]: inactive; inhibition [6]: inactive; inhibition [7]: inactive |
| O=C(CCNC(=O)c1cccc([N+](=O)[O-])c1)Nc1nc(=O)[nH]cc1F | 40 to 60% | 356 µM | 40 to 60% | inhibition [15]: inactive; inhibition [16]: Active; inhibition [8]: 20 to 90% |
| CCCCCCCc1[nH]c2ccc([N+](=O)[O-])cc2c(=O)c1CO | 40 to 60% | – | 40 to 60% | inhibition [17]: 100% |
| O=C(CCCS(=O)(=O)c1ccccc1)Nc1nc(=O)[nH]cc1F | 40 to 60% | 40.5 µM | 40 to 60% | inhibition [15]: inactive; inhibition [16]: inactive; inhibition [8]: 20 to 90% |
